Experimental data as given in ChEMBL document CHEMBL1122366, “Potential antiatherosclerotic agents. 3. Substituted benzoic and non benzoic acid analogues of cetaben” (1983).

How the values were obtained:
[1] = target: T1, Sterol O-acyltransferase 1 (Rattus norvegicus) (UniProt O70536); experiment: In vitro inhibition of acyl coenzyme A:cholesterol acyltransferase; set-up: concentration or dose not given beside the values; conditions: concentration not given here
T1 sequence (whole entry): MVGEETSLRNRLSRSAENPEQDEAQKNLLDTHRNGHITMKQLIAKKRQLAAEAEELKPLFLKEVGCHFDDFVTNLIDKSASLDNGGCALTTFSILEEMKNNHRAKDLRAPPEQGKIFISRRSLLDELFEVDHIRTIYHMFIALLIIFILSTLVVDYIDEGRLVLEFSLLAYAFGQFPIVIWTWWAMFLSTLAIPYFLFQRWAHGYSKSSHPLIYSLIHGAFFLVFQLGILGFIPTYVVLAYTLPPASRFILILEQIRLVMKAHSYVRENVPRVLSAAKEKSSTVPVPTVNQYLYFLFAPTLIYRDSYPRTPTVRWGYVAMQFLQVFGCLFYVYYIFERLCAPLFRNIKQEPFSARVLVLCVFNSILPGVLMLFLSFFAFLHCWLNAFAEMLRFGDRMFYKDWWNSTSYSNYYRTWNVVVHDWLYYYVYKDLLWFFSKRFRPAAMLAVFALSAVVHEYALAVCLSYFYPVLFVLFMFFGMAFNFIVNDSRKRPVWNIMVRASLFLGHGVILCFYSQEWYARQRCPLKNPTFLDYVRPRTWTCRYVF
Method in brief: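 Enzyme fatty acyl-CoA:cholesterol acyltransferase (ACAT), assayed in vitro at a single drug concentration of 5.2 μg/mL. The value is the mean percent inhibition of enzyme activity.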

Rattus norvegicus [2] = experiment: In vivo triglyceride lowering activity when dosed at 0.03 % of the diet; type: functional
Method in brief: (§1)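 Normal rats were dosed in the diet. Serum sterol and triglyceride levels were measured and expressed as the mean percent of control values. Significance versus control was reported at p < 0.05, 0.01 and 0.001.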

Rattus norvegicus [3] = experiment: In vivo sterol lowering activity when dosed as 0.01 % of the diet; type: functional; method in brief: as §1
Rattus norvegicus [4] = experiment: In vivo sterol lowering activity when dosed as 0.03 % of the diet; type: functional; method in brief: as §1
Rattus norvegicus [5] = experiment: In vivo sterol lowering activity at dose of 0.10 % of the diet; type: functional; method in brief: as §1
Rattus norvegicus [6] = experiment: In vivo triglyceride lowering activity when dosed as 0.01 % of the diet; type: functional; method in brief: as §1
Rattus norvegicus [7] = experiment: In vivo triglyceride lowering activity dosed at 0.10 % of the diet.; type: functional; method in brief: as §1

inhibition [1] [%] | Structure (SMILES) | serum triglyceride level, percent of control (Rattus norvegicus [2]) [%] | serum sterol level, % of control (Rattus norvegicus [3]) [%] | serum sterol level, percent of control (Rattus norvegicus [4]) [%] | serum sterol level, percent of control (Rattus norvegicus [5]) [%] | serum triglyceride level, percent of control (Rattus norvegicus [6]) [%] | serum triglyceride, percent of control (Rattus norvegicus [7]) [%]
< 27 | CCCCCCCCCCCCCCCCNc1ccc(C(=O)O)cc1F | 89 | 108 | 98 | <79 | 91 | <49
< 30 | CCCCCCCCCCCCCCCCNc1ccc(C=O)cc1 | <64 | 91 | 92 | <85 | <66 | <53
9 | CCCCCCCCCCCCCCCCNc1ccc(C(=O)C(C(=O)OCC)C(=O)OCC)cc1 | <66 | 100 | 96 | <87 | <68 | <59
9 | CCCCCCCCCCCCCCCCNc1ccc(C(=O)NO)cc1 | 76 | 106 | 106 | 104 | 70 | 82
< 24 | CCCCCCCCCCCCCCCCNc1ccc(C(=O)NN)cc1 | 84 | 110 | 105 | 116 | 108 | 84
< 21 | CCCCCCCCCCCCCCCCNc1ncc(C(=O)O)cn1 | 94 | 108 | 108 | 114 | 89 | 93
12 | CCCCCCCCCCCCCCCCN(C=O)c1ccc(C(=O)O)cc1 | 100 | <89 | 96 | 105 | 77 | 78
1 | CCCCCCCCCCCCCCCCNc1ccc(C(=O)SCCO)cc1 | 74 | <87 | <86 | <84 | 70 | <59
63 | CCCCCCCCCCCCCCCCNc1ccc(C(=O)[O-])c(C(=O)[O-])c1.[Na+].[Na+] | 85 | 100 | 105 | 101 | 110 | <67
20 | CCCCCCCCCCCCCCCCNc1ccc(C(=O)CO)cc1 | 75 | 103 | 97 | <85 | 89 | <71
< 64 | CCCCCCCCCCCCCCCCNc1ccc(C(=O)NCC(=O)O)cc1 | <70 | <77 | 87 | <77 | 76 | <48
0 | CCCCCCCCCCCCCCCCNc1ccc(C(=O)OCC(O)COC(=O)c2cccnc2)cc1 (configuration not stated) | 83 | 103 | 108 | 84 | 93 | <63
49 | CCCCCCCCCCCCCCCCNc1ccc(C(=O)NCCC(=O)O)cc1 | 78 | <90 | 93 | <86 | 99 | <55
14 | CCCCCCCCCCCCCCCCNc1ccc(C(=O)NS(=O)(=O)c2ccc(N)cc2)cc1 | 87 | 93 | 89 | 105 | 78 | 111
70 | CCCCCCCCCCCCCCCCNc1csc(C(=O)O)c1 | 103 | 98 | 101 | 98 | 112 | 79
0 | CCCCCCCCCCCCCCCCNc1ccc(C(=O)NC(=O)c2ccccc2)cc1 | <66 | 91 | <80 | <75 | 76 | <58
7 | CCCCCCCCCCCCCCCCNc1ccc(CCC(=O)OCC)cc1 | 88 | 89 | 89 | 84 | 96 | <45
16 | CCCCCCCCCCCCCCCCNc1ccc(C(=O)NCC(=O)OCC)cc1 | 74 | 92 | 96 | 92 | 78 | <69
< 40 | CCCCCCCCCCCCCCCCNc1ccc(C(=O)C(C#N)C(=O)OCC)cc1 (configuration not stated) | 90 | 115 | 100 | 100 | 83 | 105
< 61 | CCCCCCCCCCCCCCCCNc1ccc(C(=O)N2CCCCCC2)cc1 | 90 | 110 | 105 | 106 | 72 | 68
12 | Br.CCCCCCCCCCCCCCCCNc1ccc(OC(C)=O)cc1 | 146 | 92 | 95 | 91 | 108 | 117
< 43 | CCCCCCCCCCCCCCCCNc1ccc(C(=O)NS(=O)(=O)c2ccc([N+](=O)[O-])cc2)cc1 | <79 | 105 | 94 | <82 | 92 | 108
< 18 | CCCCCCCCCCCCCCCCNc1ccc(C(=O)Oc2ccc(C(=O)O)cc2)cc1 | 81 | 105 | 95 | 93 | 98 | 109
< 22 | CCCCCCCCCCCCCCCCNc1ccc(SCC(=O)O)cc1 | 110 | 92 | 97 | 93 | 72 | 100
0 | CCCCCCCCCCCCCCCCNc1ccc(C(=O)C(C)(C)C(=O)OCC)cc1 | <65 | 94 | 103 | 90 | 101 | 101
28 | CCCCCCCCCCCCCCCCNc1ccc(C(=O)OCC(CO)OC(C)=O)cc1 (configuration not stated) | <71 | 118 | 85 | 86 | 90 | <47
